Experimental data as given in ChEMBL document CHEMBL1145694, “In vitro evaluation of antifungal properties of 8.O.4'-neolignans” (1997).
Converted amounts (≈) assume the structure as drawn. The source made the active and inactive calls. No cut-off for these calls is given here.

Experiments:
Candida albicans = assay: Antifungal activity against Candida albicans ATCC 10231 up to 250 ug/mL by agar dilution method; type: functional, organism-based
Method in brief: (§1)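 Agar dilution in Saboureaud-chloramphenicol agar wells. Test agents from DMSO stocks were serially diluted twofold to final 0.10–250 µg/mL, with DMSO ≤2% final. Each well got 5 µL of yeast cell or spore suspension (spores at 10⁶ CFU/mL). Ketoconazole and amphotericin B served as positive controls, with a drug-free blank. Plates were held at 30 °C for 24, 48 or 72 h, set by control growth. MIC = lowest concentration with no visible growth.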

Saccharomyces cerevisiae = assay: Antifungal activity against Saccharomyces cerevisiae ATCC 9763 up to 250 ug/mL by agar dilution method; type: functional, organism-based; method in brief: as §1
Cryptococcus neoformans = assay: Antifungal activity against Cryptococcus neoformans ATCC 32264 up to 250 ug/mL by agar dilution method; type: functional, organism-based; method in brief: as §1
Aspergillus niger = assay: Antifungal activity against Aspergillus niger ATCC 9029 up to 250 ug/mL by agar dilution method; type: functional, organism-based; method in brief: as §1
Aspergillus fumigatus = assay: Antifungal activity against Aspergillus fumigatus ATCC 26934 up to 250 ug/mL by agar dilution method; type: functional, organism-based; method in brief: as §1
Aspergillus flavus = assay: Antifungal activity against Aspergillus flavus ATCC 9170 up to 250 ug/mL by agar dilution method; type: functional, organism-based; method in brief: as §1
Microsporum canis = assay: Antifungal activity against Microsporum canis C112 after 15 days by agar dilution method; type: functional; settings: 360 h
Method in brief: (§2)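 Dermatophytes were kept on Saboureaud dextrose agar slopes and subcultured every 15 days. Spore suspensions were set to 10⁶ CFU/mL, and 5 µL went into Saboureaud-chloramphenicol agar wells. Wells held twofold dilutions from DMSO stocks, final 0.10–250 µg/mL, DMSO ≤2%. Ketoconazole and amphotericin B were positive controls, with a drug-free blank. Incubation was at 30 °C for up to 15 days. MIC = lowest concentration with no visible growth.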

Nannizzia gypsea = assay: Antifungal activity against Microsporum gypseum C115 after 15 days by agar dilution method; type: functional; settings: 360 h; method in brief: as §2
[1] = tested on: Trichophyton mentagrophytes; assay: Antifungal activity against Trichophyton mentagrophytes ATCC 9972 after 15 days by agar dilution method; type: functional; settings: ATCC 9972, 360 h; method in brief: as §2
Trichophyton rubrum = assay: Antifungal activity against Trichophyton rubrum C113 after 15 days by agar dilution method; type: functional; settings: 360 h; method in brief: as §2
Epidermophyton floccosum = assay: Antifungal activity against Epidermophyton floccosum C114 after 15 days by agar dilution method; type: functional; settings: 360 h; method in brief: as §2

Q: Which Activity (Candida albicans) does the source give for `C=CCc1cc(OC)c(O[C@@H](C)[C@@H](O)c2ccc3c(c2)OCO3)c(OC)c1` (racemic) here?
A: inactive

Q: What about the Activity (Saccharomyces cerevisiae) of the same compound?
A: inactive

Q: What about the Activity (Cryptococcus neoformans) of the same compound?
A: inactive

Q: What about the Activity (Aspergillus niger) of the same compound?
A: inactive

Q: And the Activity (Aspergillus fumigatus)?
A: inactive

Q: And the Activity (Aspergillus flavus)?
A: inactive

Q: What about the MIC (Microsporum canis) of the same compound?
A: 80 µg/mL (≈ 215 µM)

Q: And the MIC (Nannizzia gypsea)?
A: 40 µg/mL (≈ 107 µM)

Q: What about the MIC [1] of the same compound?
A: 200 µg/mL (≈ 537 µM)

Q: And the MIC (Trichophyton rubrum)?
A: 20 µg/mL (≈ 53.7 µM)

Q: What about the MIC (Epidermophyton floccosum) of the same compound?
A: 15 µg/mL (≈ 40.3 µM)

Q: With `C=CCc1cc(OC)c(O[C@@H](C)[C@@H](O)c2ccc(OC)c(OC)c2)c(OC)c1` (racemic) as the compound, how does the Activity (Candida albicans) read?
A: inactive

Q: And the Activity (Saccharomyces cerevisiae)?
A: inactive

Q: What about the Activity (Cryptococcus neoformans) of the same compound?
A: inactive

Q: And the Activity (Aspergillus niger)?
A: inactive

Q: What about the Activity (Aspergillus fumigatus) of the same compound?
A: inactive

Q: And the Activity (Aspergillus flavus)?
A: inactive

Q: And the MIC (Microsporum canis)?
A: 40 µg/mL (≈ 103 µM)

Q: What about the MIC (Nannizzia gypsea) of the same compound?
A: 150 µg/mL (≈ 386 µM)

Q: What about the MIC [1] of the same compound?
A: 150 µg/mL (≈ 386 µM)

Q: What about the MIC (Trichophyton rubrum) of the same compound?
A: 40 µg/mL (≈ 103 µM)

Q: What about the MIC (Epidermophyton floccosum) of the same compound?
A: 60 µg/mL (≈ 154 µM)

Q: How did the Activity (Candida albicans) turn out when `C=CCc1cc(OC)c(O[C@H](C)[C@@H](O)c2ccc3c(c2)OCO3)c(OC)c1` (racemic) was run?
A: inactive

Q: And the Activity (Saccharomyces cerevisiae)?
A: inactive

Q: What about the Activity (Cryptococcus neoformans) of the same compound?
A: inactive

Q: What about the Activity (Aspergillus niger) of the same compound?
A: inactive

Q: And the Activity (Aspergillus fumigatus)?
A: inactive

Q: And the Activity (Aspergillus flavus)?
A: inactive

Q: What about the MIC (Microsporum canis) of the same compound?
A: 20 µg/mL (≈ 53.7 µM)

Q: And the MIC (Nannizzia gypsea)?
A: 50 µg/mL (≈ 134 µM)

Q: And the MIC [1]?
A: 100 µg/mL (≈ 269 µM)

Q: And the MIC (Trichophyton rubrum)?
A: > 250 µg/mL

Q: What about the MIC (Epidermophyton floccosum) of the same compound?
A: 5 µg/mL (≈ 13.4 µM)

Q: With `C/C=C/c1ccc(OC(C)C(=O)c2cc(OC)c(OC)c(OC)c2)c(OC)c1` (racemic) as the compound, how does the Activity (Candida albicans) read?
A: inactive

Q: And the Activity (Saccharomyces cerevisiae)?
A: inactive

Q: What about the Activity (Cryptococcus neoformans) of the same compound?
A: inactive

Q: What about the Activity (Aspergillus niger) of the same compound?
A: inactive

Q: And the Activity (Aspergillus fumigatus)?
A: inactive

Q: And the Activity (Aspergillus flavus)?
A: inactive

Q: What about the MIC (Microsporum canis) of the same compound?
A: > 250 µg/mL

Q: And the MIC (Nannizzia gypsea)?
A: > 250 µg/mL

Q: And the MIC [1]?
A: > 250 µg/mL

Q: And the MIC (Trichophyton rubrum)?
A: > 250 µg/mL

Q: What about the MIC (Epidermophyton floccosum) of the same compound?
A: > 250 µg/mL

Q: With `C=CCc1cc(OC)c(O[C@H](C)[C@@H](O)c2ccc(OC)c(OC)c2)c(OC)c1` (racemic) as the compound, how does the Activity (Candida albicans) read?
A: inactive

Q: And the Activity (Saccharomyces cerevisiae)?
A: inactive

Q: What about the Activity (Cryptococcus neoformans) of the same compound?
A: inactive

Q: What about the Activity (Aspergillus niger) of the same compound?
A: inactive

Q: What about the Activity (Aspergillus fumigatus) of the same compound?
A: inactive

Q: And the Activity (Aspergillus flavus)?
A: inactive

Q: And the MIC (Microsporum canis)?
A: 150 µg/mL (≈ 386 µM)

Q: What about the MIC (Nannizzia gypsea) of the same compound?
A: 50 µg/mL (≈ 129 µM)

Q: What about the MIC [1] of the same compound?
A: 150 µg/mL (≈ 386 µM)

Q: And the MIC (Trichophyton rubrum)?
A: 80 µg/mL (≈ 206 µM)

Q: What about the MIC (Epidermophyton floccosum) of the same compound?
A: 40 µg/mL (≈ 103 µM)

Q: What does the source list for `C/C=C/c1ccc(O[C@@H](C)[C@@H](O)c2ccc(OC)c(OC)c2)c(OC)c1` (racemic) [VIROLIN]?
A: Activity (Candida albicans): inactive; Activity (Saccharomyces cerevisiae): inactive; Activity (Cryptococcus neoformans): inactive; Activity (Aspergillus niger): inactive; Activity (Aspergillus fumigatus): inactive; Activity (Aspergillus flavus): inactive; MIC (Microsporum canis): 50 µg/mL (≈ 139 µM); MIC (Nannizzia gypsea): > 250 µg/mL; MIC [1]: > 250 µg/mL; MIC (Trichophyton rubrum): > 250 µg/mL; MIC (Epidermophyton floccosum): 100 µg/mL (≈ 279 µM)

Q: `C/C=C/c1ccc(O[C@H](C)[C@@H](O)c2cc(OC)c(OC)c(OC)c2)c(OC)c1` (racemic) was tested. Which Activity (Candida albicans) did it give?
A: inactive

Q: And the Activity (Saccharomyces cerevisiae)?
A: inactive

Q: And the Activity (Cryptococcus neoformans)?
A: inactive

Q: What about the Activity (Aspergillus niger) of the same compound?
A: inactive

Q: And the Activity (Aspergillus fumigatus)?
A: inactive

Q: And the Activity (Aspergillus flavus)?
A: inactive

Q: What about the MIC (Microsporum canis) of the same compound?
A: 60 µg/mL (≈ 154 µM)

Q: And the MIC (Nannizzia gypsea)?
A: 60 µg/mL (≈ 154 µM)

Q: And the MIC [1]?
A: 80 µg/mL (≈ 206 µM)

Q: And the MIC (Trichophyton rubrum)?
A: 50 µg/mL (≈ 129 µM)

Q: And the MIC (Epidermophyton floccosum)?
A: 25 µg/mL (≈ 64.4 µM)

Q: Which Activity (Candida albicans) does the source give for `C/C=C/c1ccc(O[C@@H](C)[C@@H](O)c2cc(OC)c(OC)c(OC)c2)c(OC)c1` (racemic) here?
A: inactive

Q: What about the Activity (Saccharomyces cerevisiae) of the same compound?
A: inactive

Q: What about the Activity (Cryptococcus neoformans) of the same compound?
A: inactive

Q: And the Activity (Aspergillus niger)?
A: inactive

Q: And the Activity (Aspergillus fumigatus)?
A: inactive

Q: And the Activity (Aspergillus flavus)?
A: inactive

Q: And the MIC (Microsporum canis)?
A: > 250 µg/mL

Q: And the MIC (Nannizzia gypsea)?
A: > 250 µg/mL

Q: And the MIC [1]?
A: > 250 µg/mL

Q: And the MIC (Trichophyton rubrum)?
A: 125 µg/mL (≈ 322 µM)

Q: And the MIC (Epidermophyton floccosum)?
A: 50 µg/mL (≈ 129 µM)

Q: With `C=CCc1cc(OC)c(O[C@@H](C)[C@@H](O)c2cc(OC)c(OC)c(OC)c2)c(OC)c1` (racemic) as the compound, how does the Activity (Candida albicans) read?
A: inactive

Q: What about the Activity (Saccharomyces cerevisiae) of the same compound?
A: inactive

Q: What about the Activity (Cryptococcus neoformans) of the same compound?
A: inactive

Q: And the Activity (Aspergillus niger)?
A: inactive

Q: And the Activity (Aspergillus fumigatus)?
A: inactive

Q: And the Activity (Aspergillus flavus)?
A: inactive

Q: And the MIC (Microsporum canis)?
A: 60 µg/mL (≈ 143 µM)

Q: What about the MIC (Nannizzia gypsea) of the same compound?
A: 80 µg/mL (≈ 191 µM)

Q: And the MIC [1]?
A: 50 µg/mL (≈ 119 µM)

Q: What about the MIC (Trichophyton rubrum) of the same compound?
A: 25 µg/mL (≈ 59.7 µM)

Q: What about the MIC (Epidermophyton floccosum) of the same compound?
A: 60 µg/mL (≈ 143 µM)

Q: `C=CCc1cc(OC)c(O[C@H](C)[C@@H](O)c2cc(OC)c(OC)c(OC)c2)c(OC)c1` (racemic) [RHAPHIDECURSINOL B] was tested. Which Activity (Candida albicans) did it give?
A: inactive

Q: What about the Activity (Saccharomyces cerevisiae) of the same compound?
A: inactive

Q: And the Activity (Cryptococcus neoformans)?
A: inactive

Q: What about the Activity (Aspergillus niger) of the same compound?
A: inactive

Q: And the Activity (Aspergillus fumigatus)?
A: inactive

Q: And the Activity (Aspergillus flavus)?
A: inactive

Q: And the MIC (Microsporum canis)?
A: 50 µg/mL (≈ 119 µM)

Q: And the MIC (Nannizzia gypsea)?
A: 150 µg/mL (≈ 358 µM)

Q: What about the MIC [1] of the same compound?
A: 50 µg/mL (≈ 119 µM)

Q: And the MIC (Trichophyton rubrum)?
A: 25 µg/mL (≈ 59.7 µM)

Q: What about the MIC (Epidermophyton floccosum) of the same compound?
A: 50 µg/mL (≈ 119 µM)
